Tests used:
HeLa cells = experiment: MMS and TMZ potentiation / HeLa cell viability assay; assay type: cell-based, human; settings: for IC50: Homo sapiens, read-out: 50% reduction in cell viability as a single agent; for IC50 / concentration of optimal synergy with MMS and TMZ: 24 h; for potentiation of cytotoxic effects of MMS and TMZ / concentration of optimal synergy with MMS and TMZ: MMS 0.4 mM or TMZ 1 mM
Procedure, shortened: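 HeLa cells in DMEM with 10% FBS, seeded at 6K/well and left overnight to attach. Medium was then replaced with fresh medium holding serial dilutions of test compound (5–30 µM), with or without MMS (0.4 mM) or TMZ (1 mM), for 24 h. Viability was read by CellTiter Glo luminescence after 30 min at room temperature, as percent of DMSO control, normalized to 100% per alkylating agent without compound.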

[1] = in vivo PK analysis, IP administration; settings: IP 30 mg/kg, CD1 mice, 24 hour observation
APE1 [2] = target: T1, APE1 (Homo sapiens, UniProt P27695); experiment: enzyme kinetic studies of APE1 incision; assay type: biochemical; settings: for KM increase: 5, 10 or 20 µM inhibitor; for mode of inhibition: Lineweaver-Burk analysis; for kcat decrease: only at the high inhibitor concentration
T1 sequence (P27695 whole entry): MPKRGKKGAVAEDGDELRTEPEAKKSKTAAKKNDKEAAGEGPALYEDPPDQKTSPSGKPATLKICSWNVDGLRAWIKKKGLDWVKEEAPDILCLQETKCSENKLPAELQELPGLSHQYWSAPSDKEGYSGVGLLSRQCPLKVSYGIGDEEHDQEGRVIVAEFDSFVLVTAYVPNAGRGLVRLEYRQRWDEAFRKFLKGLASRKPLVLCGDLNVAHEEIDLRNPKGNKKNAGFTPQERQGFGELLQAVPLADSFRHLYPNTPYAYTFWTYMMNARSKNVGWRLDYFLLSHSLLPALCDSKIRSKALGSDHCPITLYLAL

APE1-DNA complex = APE1-DNA complex (Homo sapiens, UniProt P27695); experiment: electrophoretic mobility shift assay; assay type: binding; settings: protein pre-treated with 30 µM inhibitor
APE1-DNA complex, sequence (P27695 whole entry, one chain of several): as the sequence (P27695 whole entry) above
Procedure, shortened: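 Recombinant wild-type APE1 (10 ng, ~28 nM) was preincubated 10 min on ice with test compound (1, 3, 10, 30, 100 µM) or 1% DMSO. 32P AP-DNA (100 fmol, 10 nM) was added for 5 min on ice. Complex and free DNA were separated on native 8% PAGE (2 h, 120 V); percent DNA bound was read by phosphorimager.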

CYP3A4 = CYP3A4 (Homo sapiens, UniProt P08684); experiment: CYP3A4 inhibition; assay type: in vitro ADME
CYP3A4, sequence (P08684 whole entry, species assumed): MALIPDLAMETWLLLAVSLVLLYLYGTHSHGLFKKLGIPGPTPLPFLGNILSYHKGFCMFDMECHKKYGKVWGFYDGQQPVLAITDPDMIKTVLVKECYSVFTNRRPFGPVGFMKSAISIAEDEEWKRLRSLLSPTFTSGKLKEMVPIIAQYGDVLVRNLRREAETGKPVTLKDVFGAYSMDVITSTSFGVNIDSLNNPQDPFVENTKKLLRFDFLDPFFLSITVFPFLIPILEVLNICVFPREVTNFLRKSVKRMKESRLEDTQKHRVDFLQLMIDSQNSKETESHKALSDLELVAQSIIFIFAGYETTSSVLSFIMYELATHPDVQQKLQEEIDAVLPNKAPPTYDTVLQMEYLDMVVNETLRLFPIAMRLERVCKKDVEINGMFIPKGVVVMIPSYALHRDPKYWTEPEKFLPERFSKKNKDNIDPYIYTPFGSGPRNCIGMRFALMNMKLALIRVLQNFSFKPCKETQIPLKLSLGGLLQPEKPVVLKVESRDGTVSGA

[3] = target: total AP site incision activity of HeLa whole cell extract (APE1) (Homo sapiens, UniProt P27695); experiment: HeLa whole cell extract incision assay; assay type: biochemical; settings: for inhibition at 100 µM: read-out: inhibition of the incision activity of HeLa extracts
total AP site incision activity of HeLa whole cell extract (APE1), sequence (P27695 whole entry): as the sequence (P27695 whole entry) above

Caco-2 permeability = assay type: in vitro ADME; settings: human, Caco-2, pH 7.4
APE1 [4] = target: T1, APE1; experiment: fluorescence-based qHTS assay of APE1 endonuclease activity; assay type: biochemical; settings: for less activity than the corresponding amide analog (4): relative to 4

CC(=O)Nc1sc2c(c1-c1nc3ccccc3s1)CCN(C(C)C)C2 [Compound 3, N-(3-(benzo[d]thiazol-2-yl)-6-isopropyl-4,5,6,7-tetrahydrothieno[2,3-c]pyridin-2-yl)acetamide]
IC50 (HeLa cells): ~15 µM | potentiation of cytotoxic effects of MMS and TMZ (HeLa cells): greatly potentiated | concentration of optimal synergy with MMS and TMZ (HeLa cells): 5 to 10 µM | tolerability [1]: well tolerated by the animals, with no adverse effects noted | KM increase (APE1 [2]): ≤ 4 fold | mode of inhibition (APE1 [2]): competitive inhibitors | kcat decrease (APE1 [2]): less than 6 fold | APE1-DNA binary complex (APE1-DNA complex): essentially absent | CYP3A4 (inh. @ 10 µM) (CYP3A4): 53% | inhibition at 100 µM [3]: ~100% | Papp (Caco-2 permeability): 500 ×10⁻⁶ cm/s

CC(=O)Nc1sc2c(c1-c1ccco1)CCNC2 [Compound 13]
activity against APE1 in the qHTS assay, in words (APE1 [4]): greatly diminished activity

CC(=O)Nc1sc2cnccc2c1-c1nc2ccccc2s1 [Compound 50]
activity against APE1 in the qHTS assay, in words (APE1 [4]): completely inactive

CC(=O)Nc1sc2c(c1-c1nc3ccccc3s1)CCNC2 [Compound 4]
inhibition at 100 µM [3]: ~100%

Cc1noc(-c2sc3c(c2-c2nc4ccccc4s2)CCNC3)n1 [Compound 44]
activity against APE1 in the qHTS assay, in words (APE1 [4]): completely inactive

CC(=O)Nc1sc2c(c1-c1nc3ccccc3s1)CCN(C(C)=O)C2 [Compound 8]
activity against APE1 in the qHTS assay, in words (APE1 [4]): significant loss of activity

Cc1nnc(-c2sc3c(c2-c2nc4ccccc4s2)CCNC3)o1 [Compound 43]
activity against APE1 in the qHTS assay, in words (APE1 [4]): completely inactive

CC(=O)Nc1sc2c(c1-c1cc3ccccc3s1)CCNC2 [Compound 15]
activity against APE1 in the qHTS assay, in words (APE1 [4]): greatly diminished activity

CC(=O)Nc1sc2c(c1-c1nc3ccccc3s1)CCSC2 [Compound 48]
activity against APE1 in the qHTS assay, in words (APE1 [4]): still active against APE1, albeit only at the highest concentration

CC(=O)Nc1sc2c(c1-c1nc3ccccc3s1)CCN(C(=O)OC(C)(C)C)C2 [Compound 5]
activity against APE1 in the qHTS assay, in words (APE1 [4]): significant loss of activity

O=C(CCc1ccccc1)Nc1sc2c(c1-c1nc3ccccc3s1)CCNC2 [Compound 30]
activity against APE1 in the qHTS assay, in words (APE1 [4]): inactive

CC(=O)Nc1sc2c(c1-c1nc3ccccc3s1)CNC2 [Compound 52, N-(3-(benzo[d]thiazol-2-yl)-5,6-dihydro-4H-thieno[2,3-c]pyrrol-2-yl)acetamide]
IC50 (HeLa cells): ~30 µM | potentiation of cytotoxic effects of MMS and TMZ (HeLa cells): greatly potentiated | concentration of optimal synergy with MMS and TMZ (HeLa cells): 10 to 15 µM | tolerability [1]: well tolerated by the animals, with no adverse effects noted | KM increase (APE1 [2]): up to 10 fold | mode of inhibition (APE1 [2]): competitive inhibitors | kcat decrease (APE1 [2]): less than 6 fold | APE1-DNA binary complex (APE1-DNA complex): essentially absent | inhibition of HeLa whole cell extract AP site incision ([3]; 10 µM inhibitor): almost complete inhibition | inhibition at 100 µM [3]: ~100% | Papp (Caco-2 permeability): 680 ×10⁻⁶ cm/s | IC50 (APE1 [4]): 3.1 µM

CC(=O)Nc1sc2c(c1-c1cccs1)CCNC2 [Compound 14]
activity against APE1 in the qHTS assay, in words (APE1 [4]): greatly diminished activity

O=C(O)c1sc2c(c1-c1nc3ccccc3s1)CCNC2 [Compound 42]
activity against APE1 in the qHTS assay, in words (APE1 [4]): complete loss of activity

CC(=O)Nc1sc2c(c1-c1nc3ccccc3s1)CNCC2 [Compound 53]
activity against APE1 in the qHTS assay, in words (APE1 [4]): only modest efficacy

CC(=O)Nc1sc2c(c1-c1nc3ccccc3s1)CCN(C(C)C)CC2 [Compound 55]
inhibition at 100 µM [3]: ~100%

CC(=O)Nc1sc2c(c1-c1ncco1)CCNC2 [Compound 19]
activity against APE1 in the qHTS assay, in words (APE1 [4]): greatly diminished activity

CC(C)(C)C(=O)Nc1sc2c(c1-c1nc3ccccc3s1)CCNC2 [Compound 26]
activity against APE1 in the qHTS assay, in words (APE1 [4]): inactive

CC(=O)Nc1sc2c(c1-c1nc3ccccc3s1)CCOC2 [Compound 47]
activity against APE1 in the qHTS assay, in words (APE1 [4]): still active against APE1, albeit only at the highest concentration

COC(=O)c1sc2c(c1-c1nc3ccccc3s1)CCNC2 [Compound 41]
activity against APE1 in the qHTS assay, in words (APE1 [4]): complete loss of activity

CC(=O)Nc1sc2c(c1-c1nccs1)CCNC2 [Compound 20]
activity against APE1 in the qHTS assay, in words (APE1 [4]): greatly diminished activity

Cc1nnc(Nc2sc3c(c2-c2nc4ccccc4s2)CCNC3)o1 [Compound 45]
activity against APE1 in the qHTS assay, in words (APE1 [4]): modest activity | less activity than the corresponding amide analog (4) (APE1 [4]): approximately 8 fold

CC(=O)Nc1sc2c(c1-c1nc3ccccc3o1)CCN(C(C)C)C2 [Compound 23]
loss in activity (APE1 [4]; relative to lead compound 3): 10 fold

Cc1noc(Nc2sc3c(c2-c2nc4ccccc4s2)CCNC3)n1 [Compound 46]
activity against APE1 in the qHTS assay, in words (APE1 [4]): modest activity | less activity than the corresponding amide analog (4) (APE1 [4]): approximately 8 fold

CC(=O)Nc1sc2c(c1-c1cc3ccccc3o1)CCNC2 [Compound 17]
activity against APE1 in the qHTS assay, in words (APE1 [4]): greatly diminished activity

CC(=O)Nc1sc2c(c1-c1nc(-c3ccccc3)cs1)CCN(C(C)C)C2 [Compound 24]
activity against APE1 in the qHTS assay, in words (APE1 [4]): activity comparable to the lead compound
